According to ChEMBL document CHEMBL1145286, “Dual angiotensin II and endothelin A receptor antagonists: synthesis of 2'-substituted N-3-isoxazolyl biphenylsulfonamides with improved potency and pharmacokinetics” (2005):
Calls of active or inactive are those of the source. No cut-off for these calls is given here.

Experiments:
Type in all cases: functional
[1] = biological target: Angiotensin II receptor (AT-1) type-1 (Rattus norvegicus) (UniProt P29089+P25095); assay: Angiotensin II pressor effect in rats after oral dose of 30 uM/kg
In short: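 Conscious rats given vehicle by gavage, then an iv bolus Ang II challenge as control pressor response; drug at 30 μmol/kg by oral gavage, Ang II re-challenge at intervals up to 240 min. 6–8 rats per dose. […]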

[2] = biological target: T1, Endothelin-1 receptor (Rattus norvegicus) (UniProt P26684); assay: Endothelin pressor effect in rats after oral dose of 30 uM/kg
T1 sequence (whole entry): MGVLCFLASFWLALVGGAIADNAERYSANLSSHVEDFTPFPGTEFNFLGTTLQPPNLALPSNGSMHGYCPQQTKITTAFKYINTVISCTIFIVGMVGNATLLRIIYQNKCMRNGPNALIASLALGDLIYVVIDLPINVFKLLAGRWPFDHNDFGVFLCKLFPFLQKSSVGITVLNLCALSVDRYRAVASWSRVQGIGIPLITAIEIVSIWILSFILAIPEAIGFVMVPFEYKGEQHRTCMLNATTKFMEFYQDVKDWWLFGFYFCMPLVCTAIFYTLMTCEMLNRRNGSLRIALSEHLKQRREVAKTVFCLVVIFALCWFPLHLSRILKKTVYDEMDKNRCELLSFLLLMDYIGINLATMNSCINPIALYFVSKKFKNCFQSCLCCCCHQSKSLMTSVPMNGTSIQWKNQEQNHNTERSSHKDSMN
In short: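 Conscious normotensive rats; big endothelin-1 (1.0 nmol/kg iv) challenge after vehicle gave the control pressor response. Drug at 30 μmol/kg given po (or iv), then bET-1 re-challenge at various times after dosing. 6–8 rats per group.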

Caco-2 = assay: Permeability in Caco-2 cell monolayer

Q: For `CCCCC1=NC2(CCCC2)C(=O)N1Cc1ccc(-c2ccccc2S(=O)(=O)Nc2noc(C)c2C)c(CCC)c1`, which Activity [1] is on record?
A: 16300 AUC units

Q: What about the Activity [2] of the same molecule?
A: 13000 AUC units

Q: What does the source list for `Cc1noc(NS(=O)(=O)c2ccccc2-c2ccc(-c3ncco3)cc2)c1C`?
A: Activity [1]: inactive; Activity [2]: 9700 AUC units

Q: How did the Activity (Caco-2) turn out when `CCCCC1=NC2(CCCC2)C(=O)N1Cc1ccc(-c2ccccc2-c2nnn[nH]2)cc1` [IRBESARTAN] was run?
A: 100 nm/s

Q: What about the Activity [1] of the same molecule?
A: 13500 AUC units

Q: And the Activity [2]?
A: inactive

Q: Which results are given for `CCCCC1=NC2(CCCC2)C(=O)N1Cc1ccc(-c2ccccc2S(=O)(=O)Nc2onc(C)c2C)c(CCC)c1`?
A: Activity (Caco-2): 240 nm/s; Activity [1]: 15900 AUC units; Activity [2]: 8600 AUC units

Q: Which Activity (Caco-2) does the source give for `CCCCC1=NC2(CCCC2)C(=O)N1Cc1ccc(-c2ccccc2S(=O)(=O)Nc2onc(C)c2C)c(COCC)c1` here?
A: 170 nm/s

Q: And the Activity [1]?
A: 13900 AUC units

Q: And the Activity [2]?
A: 3900 AUC units

Q: What does the source list for `CCCCC1=NC2(CCCC2)C(=O)N1Cc1ccc(-c2ccccc2S(=O)(=O)Nc2onc(C)c2C)c(CN2CCC(C)(C)C2=O)c1` [BMS-248360]?
A: Activity (Caco-2): 30 nm/s; Activity [1]: 5800 AUC units; Activity [2]: 7900 AUC units

Q: With `CCCCC1=NC2(CCCC2)C(=O)N1Cc1ccc(-c2ccccc2S(=O)(=O)Nc2noc(C)c2C)c(COCC)c1` as the molecule, how does the Activity [1] read?
A: 18600 AUC units

Q: What about the Activity [2] of the same molecule?
A: 15800 AUC units
